Laboratory results as given in publication PMC7933111 (ACS chemical neuroscience, 2021).
Where two headings read alike, the source gives them in different places.

How the values were obtained:
[1] = test system: C57BL/6 wild-type mice; experiment: Head-twitch response; format: in vivo, mouse; details: for effect of antagonist pretreatment on HTR in mice administered 1-NP or 2-NP: 5-HT1AR antagonist WAY100635 or 5-HT2CR antagonist SB-242084 pretreatment; for HTR counts vs vehicle: 5 mg/kg, first 30 min postinjection, wild-type
[2] = biological target: T1, 5-HT2AR (Homo sapiens, UniProt P28223); format: binding
T1 sequence (P28223 whole entry): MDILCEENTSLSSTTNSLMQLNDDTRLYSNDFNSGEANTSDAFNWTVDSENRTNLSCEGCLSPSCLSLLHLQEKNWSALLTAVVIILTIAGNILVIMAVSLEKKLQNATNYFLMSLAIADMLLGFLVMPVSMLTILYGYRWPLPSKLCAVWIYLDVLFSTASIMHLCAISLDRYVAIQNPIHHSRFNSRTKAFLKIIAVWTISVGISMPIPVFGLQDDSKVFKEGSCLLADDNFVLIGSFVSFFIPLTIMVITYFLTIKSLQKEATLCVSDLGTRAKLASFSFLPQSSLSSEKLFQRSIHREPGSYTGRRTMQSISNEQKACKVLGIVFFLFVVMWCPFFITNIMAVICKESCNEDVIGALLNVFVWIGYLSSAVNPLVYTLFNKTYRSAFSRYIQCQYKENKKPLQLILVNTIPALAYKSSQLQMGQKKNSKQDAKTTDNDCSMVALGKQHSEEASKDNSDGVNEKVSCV

[3] = test system: 5-HT2A-KO mice; experiment: Head-twitch response; format: in vivo, mouse; details: 5 mg/kg, first 30 min postinjection
Summary of the method: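 Adult (8–16 weeks) male 5-HT2A-KO mice rederived from 129sv (F5), from the authors' colony. After 30 min of chamber habituation for baseline, mice were dosed and followed 90 min by magnetometer. HTR counts were automated with minor visual checking and summed over the first 30 min post-injection, then compared with vehicle by one-way ANOVA with Bonferroni post hoc; n = 5–12.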

[4] = biological target: T1, 5-HT2AR; experiment: Intracellular Ca2+ mobilization; format: cell-based; details: for Emax: HEK293, read-out: Emax (Ca2+ mobilization)
[5] = test system: rats trained to distinguish DOM from vehicle; details: cited from earlier work
[6] = test system: mice; experiment: GI effect of 5-HTP in mice; format: in vivo, mouse; details: i.p., data not shown
[7] = test system: 5-HT2AR; experiment: IP1 accumulation in vivo; design: species or system mouse
Summary of the method: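 Male C57BL/6 mice, 10 weeks old, received LiCl 200 mg/kg and returned home 30 min before treatment; co-administered antagonist was given in the same solution. Mice were decapitated 60 min later, and frontal cortex and posterior cerebellum were frozen at −80 °C. Tissue was bead-lysed at 4 °C in kit buffer with 50 mM LiCl and centrifuged at 17 000g. HTRF was read in duplicate; inverted 615/665 ratio, cortex/cerebellum fold-change; n = 3/group.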

[8] = test system: mice; experiment: Quantification of feces; format: in vivo, mouse
Summary of the method: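 Mice habituated to the monitoring chambers and to i.p. injections were acclimated 30 min, then injected i.p. with drug(s) or saline vehicle at 10 μL/g. Feces were counted over the first 30 min; pellets present before or immediately after injection were excluded. n = 9; two-way ANOVA with Bonferroni post hoc.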

[9] = test system: c-fos, egr-1, egr-2; experiment: Immediate early gene expression in somatosensory cortex, wild-type mice; format: in vivo, mouse; details: 5 mg/kg, 60 min, wild-type 129S6/SvEv
[10] = test system: c-fos, egr-1, egr-2; experiment: Immediate early gene expression in somatosensory cortex, 5-HT2AR-KO mice; format: in vivo, mouse; details: 5 mg/kg, 60 min, 5-HT2AR-KO littermates
Summary of the method: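 Adult (10–20 weeks) 129S6/SvEv 5-HT2AR-KO mice, born to Htr2a± heterozygote breeders. Somatosensory cortex was taken 60 min after 5 mg/kg test compound or vehicle, and c-fos, egr-1 and egr-2 expression was measured alongside a housekeeping gene; n = 5.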

[11] = biological target: T1, 5-HT2AR; format: binding; remark: listed apart in the source
[12] = biological target: 5-HT2AR; experiment: [3H]ketanserin binding displacement, mouse frontal cortex membranes; details: 5 nM [3H]ketanserin
[13] = biological target: T1, 5-HT2AR; experiment: IP1 accumulation in vitro; format: cell-based; details: single concentration, 30 min at 37 °C

## 6-chloro-2,3-dihydro-5-methyl-N-[6-[(2-methyl-3-pyridinyl)oxy]-3-pyridinyl]-1H-indole-1-carboxyamide dihydrochloride [SB-242084]
[1]
  effect of antagonist pretreatment on HTR in mice administered 1-NP or 2-NP: did not significantly affect HTR

## c1ccc2c(N3CCNCC3)cccc2c1 [1-NP, 1-(naphthalen-1-yl)piperazine]
[1]
  HTR counts vs vehicle: Neither isoquipazine nor 1-NP produced changes in HTR counts
[1]; i.p.
  HTR dose-response: apparent suppression of HTR counts at all tested doses
[2]
  Ki: 0.1 µM

## c1ccc2cc(N3CCNCC3)ccc2c1 [2-NP, 1-(naphthalen-2-yl)piperazine]
[1]
  HTR counts vs vehicle: increase in HTR that differed statistically from vehicle
[1]; Mus musculus, ip, read-out: ED50 (HTR)
  ED50: 0.42 ± 0.2 mg/kg
[1]; i.p.
  HTR dose-response: dose-dependent
[3]
  HTR vs vehicle in 5-HT2AR-KO mice: did not differ
[2]
  Ki: 0.724 µM
[4]
  EC50: 0.15 µM
  Emax: 48.9%
[5]
  generalization for the DOM stimulus: full generalization

## N[C@@H](Cc1c[nH]c2ccc(O)cc12)C(=O)O [5-HTP, 5-hydroxytryptophan]
[6]
  GI effect: produced diarrhea

## COc1cccc([C@H](O)C2CCN(CCc3ccc(F)cc3)CC2)c1OC [M100907, (R)-(+)-α-(2,3-dimethoxyphenyl)-1-[2-(4-fluorophenyl)ethyl]-4-pipidinemethanol]
[7]; M100907 0.1 mg/kg with quipazine 5 mg/kg
  effect on quipazine-induced IP1 accumulation in vivo: successfully blocked

## COc1ccccc1N1CCN(CCN(C(=O)C2CCCCC2)c2ccccn2)CC1.O=C(O)/C=C\C(=O)O [WAY100635, N-[2-[4-(2-methoxyphenyl)-1-piperazinyl]ethyl]-N-2-pyridinylcyclohexanecarboxamide maleate]
[1]
  effect of antagonist pretreatment on HTR in mice administered 1-NP or 2-NP: did not significantly affect HTR

## c1ccc2c(N3CCNCC3)nccc2c1 [isoquipazine, 1-(piperazin-1-yl)isoquinoline]
[1]
  HTR counts vs vehicle: Neither isoquipazine nor 1-NP produced changes in HTR counts
[2]
  Ki: 3.8 µM
[4]
  IC50: 24.7 µM

## Cc1nccn1CC1CCc2c(c3ccccc3n2C)C1=O (stereo not drawn) [ondansetron, 1,2,3,9-tetrahydro-9-methyl-3-[(2-methyl-1H-imidazol-1-yl)methyl]-4H-carbazol-4-one]
[8]; ondansetron 1 mg/kg with quipazine 5 mg/kg, 30 min following cotreatment
  effect on quipazine-induced feces count increase: successfully reduced

## c1ccc2nc(N3CCNCC3)ccc2c1 [quipazine, 2-(piperazin-1-yl)quinoline]
[1]; different doses, i.p., 90 min recording
  effect on HTR counts: robust and long-lasting increase on HTR counts
[1]; highest doses evaluated
  duration of HTR increase: over 90 min
[1]; i.p.
  time of peak of HTR increase post injection: ≤ 30 min
[3]
  HTR vs vehicle in 5-HT2AR-KO mice: did not differ
[8]; quipazine 5 mg/kg, first 30 min
  effect on feces count: feces count increase
[7]; 5 mg/kg, LiCl 200 mg/kg pretreatment, 60 min
  IP1 accumulation in frontal cortex vs vehicle: greater accumulation of IP1
[9]
  cortical expression of c-fos, egr-1 and egr-2: exhibited changes in the cortical expression of c-fos, egr-1, and egr-2
[10]
  changes in c-fos, egr-1 and egr-2 expression: not observed
[11]
  Ki: 5.13 µM
[12]
  pKi: 5.601 ± 0.16
[2]
  Ki: 20 µM
[13]
  IP1 accumulation (in words): robust increase of IP1 accumulation
[4]
  EC50: 7.26 µM
  Emax: 44.3%
